Most compounds without a hit are left out; they make up all but 2% or so of the library.
STAT1 blocker: inhibitors of IFN-gamma induced STAT1 signaling; NIH 3T3 STAT1-luciferase reporter, luminescence; inhibition, % at 5.5 µM; 200,000 tested, 0.35% active; AID 920;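 active = inhibition above a set limit, the mean inhibition across all tested compounds plus 3 SD, cut at about 34% in these data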;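 note: 0% = IFN-gamma with DMSO and 100% = IFN-gamma with 300 µM nifuroxazide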
HSP90 inh: inhibitors of HSP90 luciferase refolding in rabbit reticulocyte lysate; AID 1789; luciferase refolding luminescence, 3 h; inhibition, % at 5.6 µM; 290,000 tested, 0.91% active;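 active = inhibition above the screen-wide mean plus 3 SD, computed separately per campaign, cut at about 16% in these data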;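 note: 0% = DMSO wells and 100% = 60 µM geldanamycin wells; inhibitors lower the luminescence because luciferase stays unfolded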
STAT3 blocker: STAT3 signaling inhibition. U3A cells, IL-6 STAT3-luciferase reporter, luminescence; host cell line lacks STAT1. inhibition, % at 5.5 µM. 190,000 tested, 0.89% active;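 active = inhibition above the mean inhibition across all screened compounds plus 3 SD, cut at about 44% in these data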;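 note: 0% = DMSO only wells and 100% = 100 µM nifuroxazide control wells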
STAT3 act: increases IL-6 driven STAT3 reporter signal | 190,000 tested, 0.91% active | activation (% of control), % at 5.6 µM | U3A cells, IL-6 STAT3-luciferase reporter, luminescence; 100% = signal with IL-6 EC80 alone;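 active = activation above the screen-wide mean of compound activation plus 3 SD, cut at about 130% in these data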;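 note: 0% = background luminescence of wells with medium and substrate only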
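Test system: STAT3-luciferase reporter U3A cells; Detection: reporter luminescence signal; Times: 1 h compound pre-exposure, 6 h IL-6 stimulation, 37 °C; Benchmarks: IL-6-only high control; Also added: IL-6 stimulus at 33 ng/mL final.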
* hit, by the source's call; . = no result shown.

SMILES	STAT1 blocker	HSP90 inh	STAT3 blocker	STAT3 act
CC(=Nc1cccc(C)c1)c1sc2ccccc2c1O	-76.3	1.2	-38.8	137.9*
Nc1nc(NCc2cccs2)nn1-c1ccccc1	-10.0	-2.0	-16.7	117.4
O=C(Nc1nc2c(ccc3ccccc32)s1)c1cc([N+](=O)[O-])ccc1N1CCOCC1	-35.2	0.3	-30.8	133.3*
COC(=O)c1ccc(NC(=O)C(=O)N2CCCC2)cc1	-27.6	16.5*	-1.1	100.8
CC1=C(C(=O)OC(C)(C)C)C(c2cccc3ccccc23)NC(=O)N1 (configuration not stated)	.	1.0	.	.
Cc1nn(C)cc1C(=O)Nc1cc(Oc2ccc(Cl)cc2)cc([N+](=O)[O-])c1	5.3	-3.5	-9.5	106.4
CC(C)(NC(=O)c1cc(Cl)c2ccccc2c1O)C(=O)O	.	1.5	.	.
COc1ccc(-c2cn3c(C)c(C(=O)N4CCc5ccccc5C4)sc3n2)cc1	.	19.0*	.	.
O=C(Nc1ccccc1)c1ccc2c(c1)OCCO2	-50.3	4.8	27.9	79.0
O=C(O/N=C1/CCCc2occc21)c1ccc(F)cc1	-14.7	-0.5	5.2	97.4
CCCC(=O)N1CCN(c2ccc(NC(=O)c3cccs3)cc2Cl)CC1	12.1	-2.1	9.4	96.8
COc1ccc(/C=N/NC(=O)c2nnn(-c3nonc3N)c2-c2cccs2)c(OC)c1	.	0.2	.	.
Cc1nn(-c2ccc(Cl)cc2)c(=O)c2ccccc12	-32.7	0.1	-30.9	133.6*
Cc1ccc(NC(=O)C2CC(O)CN2C(=O)OCc2ccccc2)cc1C (configuration not stated)	.	-5.3	.	.
COc1ccc(CNC(=O)CCCn2nc(C)c3c(C)n(-c4ccccc4)nc3c2=O)cc1	.	-0.8	.	.
O=C(Nc1ncccc1O)c1ccc2ccccc2c1	.	16.9*	.	.
O=C(Nc1nc(-c2cccs2)cs1)c1ccc(Cl)cc1	-22.3	2.9	10.5	92.1
Cc1ccnc(N/C=C/C(=O)c2ccc(Br)cc2)c1	.	9.2	.	.
CC1CN/C(=C\C(=O)c2ccccc2)C(=O)N1 (configuration not stated)	-41.5	1.9	7.3	97.0
COc1cccc(/C=N/Nc2ccc(S(=O)(=O)O)cc2)c1O	2.5	-1.8	-0.8	107.4
O=c1cc(CN2CCc3ccccc32)nc2sccn12	6.0	4.3	-41.2	134.1*
O=C(NCCc1nnc2ccc(N3CCCC3)nn12)c1ccccc1	.	3.0	.	.
CCCCCNC(=O)C1CCC(Cn2c(=S)[nH]c3ccccc3c2=O)CC1 (configuration not stated)	1.1	-1.5	-1.0	106.7
CCN1N=C(C)C=C(c2ccccc2)n2c1nc1ccccc12	.	-6.8	.	.
Nc1nc(Nc2ccc(Cl)cc2)nc2ccccc12	23.8	16.1*	62.5*	49.5
SMILES	STAT1 blocker	HSP90 inh	STAT3 blocker	STAT3 act
O=C(Nc1ccc(S(=O)(=O)N2CCCCC2)cc1)c1ccc(CN2CCc3ccccc3C2)cc1	31.2	2.9	86.8*	33.0
Cc1nc2c(Cl)cccc2[nH]1	-2.3	0.5	-30.5	133.4*
Cc1ccc(-c2ccc(C3C(C#N)=C(N)Oc4n[nH]c(C)c43)o2)cc1 (configuration not stated)	-18.7	3.3	-40.6	135.7*
CCOc1cc(Cl)c(S(=O)(=O)NCCCn2ccnc2)cc1Cl	.	5.4	.	.
O=C(c1ccc(Cn2ccc([N+](=O)[O-])n2)cc1)N1CCN(Cc2ccccc2)CC1	.	0.4	.	.
CCc1ccccc1NCC(=O)Nc1ccccc1C(=O)OC	-0.3	1.3	4.7	92.0
COc1ccccc1-c1nc(-c2ccc(Br)o2)no1	-63.1	4.3	-58.5	159.0*
O=C(c1ccccc1)N1CCN(C(=S)NCc2ccc3c(c2)OCO3)CC1	0.5	-3.3	-3.6	103.2
Cc1[nH]c2ccccc2c1/C=N/NC(=O)Nc1ccccc1	-30.9	0.3	-49.4	147.6*
CC(=O)c1ccc(NC(=O)c2noc3c2CCC3)cc1	52.6*	21.3*	66.5*	45.7
CC(=O)N1CCN(c2ccccc2NC(=O)COc2ccc(Cl)cc2Cl)CC1	-11.5	-0.8	-35.0	132.8
CCOc1ccc(CCNC(=O)c2c(C)nn(-c3ccccc3)c2Cl)cc1OCC	.	-0.2	.	.
O=C(c1cc(-c2ccco2)on1)N1CCOCC1	-7.9	-0.9	7.4	97.0
CC1CN(C(=O)CCC(=O)NCc2ccc(Cl)cc2)c2ccccc2O1 (configuration not stated)	.	0.2	.	.
Cc1ccc(C(=S)N2CCN(Cc3ccccc3)CC2)cc1	5.1	-5.1	9.6	97.6
Cc1cc(=O)oc2cc(OCC(=O)N3CC[C@@]4(O)CCCC[C@H]4C3)c(Cl)cc12	.	-3.4	.	.
COc1ccccc1-c1nc(-c2ccncc2)no1	-65.3	-0.6	13.5	91.5
NNc1nc(-c2ccccc2)nc2sc3c(c12)CCCC3	-44.2	7.9	-40.3	138.6*
Cc1ccc(N/C(N)=N/c2nc(C)cc(N3CCCCC3)n2)c(C)c1	35.9*	-0.6	40.6	69.6
COc1ccc(C(=O)NCCn2cc(SCC(=O)Nc3nnc(C)s3)c3ccccc32)cc1	-11.3	16.6*	-16.1	116.8
N#Cc1ccccc1NC(=O)CNc1ccccc1N1CCCCC1	5.9	-0.9	-42.1	135.3*
CC(C)CC(=O)Nc1ncc([N+](=O)[O-])s1	.	3.0	.	.
O=C(NCCN1CCCCC1)Nc1cccc(F)c1	.	16.1*	.	.
COc1ccc(-c2csc3ncnc(N4CCN(c5ccc(OC)cc5)CC4)c23)cc1	.	-1.1	.	.
COc1cc(C)c(Cl)cc1S(=O)(=O)NCc1ccccn1	.	-3.2	.	.
SMILES	STAT1 blocker	HSP90 inh	STAT3 blocker	STAT3 act
CC(=O)OCc1nc2ccccc2s1	-38.4	-1.9	-74.6	163.2*
O=C(Oc1ccccc1N1C(=O)C2CC=CCC2C1=O)c1ccc(Br)cc1 (configuration not stated)	9.5	-3.9	-6.7	101.3
COc1cccc(-c2noc(-c3ccc4c(c3)OCO4)n2)c1	40.8*	-4.2	71.8*	42.4
O=C(CSC1=Nc2ccccc2C2=NC(Cc3c[nH]c4ccccc34)C(=O)N12)NC1CCCCC1 (configuration not stated)	-2.3	1.8	-25.5	118.1
CCn1nc(C)cc1C(=O)N1CCc2c([nH]c3ccccc23)C1c1cc(F)ccc1F (configuration not stated)	-43.7	-4.2	-49.4	150.4*
Cc1ccccc1C1=NC(C(F)(F)F)(C(F)(F)F)c2c(n(C)c(=O)n(C)c2=O)N1	3.1	0.1	-3.2	105.0
CC(=O)Nc1sc(N/N=C\c2cccc(Cl)c2)nc1-c1cccs1	-15.1	2.1	-37.5	133.4*
CCOC(=O)C1CCN(C(=O)c2sc3nc(-c4ccccc4)cn3c2C)CC1	0.6	0.5	9.4	96.3
c1csc(-c2cn3ccc4ccccc4c3n2)c1	-49.3	0.5	-80.7	171.2*
OCCNC1=NCCN1	-1.5	-1.6	2.0	102.6
CCOC(=O)c1ccc(-c2ccc(/C=N/NC(=O)CN(c3ccccc3Br)S(C)(=O)=O)o2)cc1	-17.3	16.4*	-7.7	115.4

Screens from PubChem.
